According to ChEMBL document CHEMBL3779801, “Discovery of the Selective CYP17A1 Lyase Inhibitor BMS-351 for the Treatment of Prostate Cancer” (ACS Med Chem Lett, 2016):

Tests used:
[1] = target: T1, Cytochrome P450 1A2 (Homo sapiens, UniProt P05177); assay: Inhibition of CYP1A2 (unknown origin); assay type: ADME
T1 sequence (P05177 whole entry): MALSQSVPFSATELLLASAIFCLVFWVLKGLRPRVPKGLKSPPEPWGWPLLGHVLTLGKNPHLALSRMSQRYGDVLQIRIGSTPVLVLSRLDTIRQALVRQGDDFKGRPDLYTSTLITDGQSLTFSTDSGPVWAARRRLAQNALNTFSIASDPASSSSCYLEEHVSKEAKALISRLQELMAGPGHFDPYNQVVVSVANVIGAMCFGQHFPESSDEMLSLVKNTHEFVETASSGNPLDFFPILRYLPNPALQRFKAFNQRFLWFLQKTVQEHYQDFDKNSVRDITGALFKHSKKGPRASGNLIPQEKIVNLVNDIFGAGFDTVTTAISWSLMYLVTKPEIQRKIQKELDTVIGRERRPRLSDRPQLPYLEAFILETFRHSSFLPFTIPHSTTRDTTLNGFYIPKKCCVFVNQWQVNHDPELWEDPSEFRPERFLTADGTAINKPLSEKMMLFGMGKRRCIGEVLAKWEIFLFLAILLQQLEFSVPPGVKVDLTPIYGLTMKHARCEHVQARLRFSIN

[2] = Metabolic stability in mouse liver microsomes assessed as parent compound remaining at 0.5 uM incubated for 10 mins; assay type: ADME; details: read-out: Stability
Outline: (§1)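 Compound at 0.5 μM was incubated with human, mouse or cynomolgus liver microsomes for 10 min.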

[3] = Metabolic stability in cynomolgus monkey liver microsomes assessed as parent compound remaining at 0.5 uM incubated for 10 mins; assay type: ADME, Macaca fascicularis; details: read-out: Stability; outline: as §1
[4] = target: T2, Steroid 17-alpha-hydroxylase/17,20 lyase (Macaca fascicularis, UniProt Q2XVA1); assay: Inhibition of CYP17A1 in cynomolgus monkey using [3H]-pregnenolone as substrate incubated for 45 mins by scintillation proximity assay in presence of NADPH
T2 sequence (Q2XVA1 whole entry): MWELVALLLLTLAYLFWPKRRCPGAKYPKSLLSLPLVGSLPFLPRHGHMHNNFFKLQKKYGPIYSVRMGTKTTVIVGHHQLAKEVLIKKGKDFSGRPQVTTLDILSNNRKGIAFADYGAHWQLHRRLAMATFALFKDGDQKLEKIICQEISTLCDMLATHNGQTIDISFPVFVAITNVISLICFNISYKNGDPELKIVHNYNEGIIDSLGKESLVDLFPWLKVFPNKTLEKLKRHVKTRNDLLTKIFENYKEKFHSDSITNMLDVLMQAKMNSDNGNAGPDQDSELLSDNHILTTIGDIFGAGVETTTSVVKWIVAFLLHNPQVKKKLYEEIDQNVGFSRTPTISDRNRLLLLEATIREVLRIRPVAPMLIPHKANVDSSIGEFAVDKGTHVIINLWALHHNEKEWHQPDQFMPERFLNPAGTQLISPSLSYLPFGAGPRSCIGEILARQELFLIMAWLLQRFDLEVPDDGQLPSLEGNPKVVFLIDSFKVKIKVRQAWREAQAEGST

[5] = target: T2, Steroid 17-alpha-hydroxylase/17,20 lyase; assay: Selectivity ratio of cynomolgus monkey CYP17A1 hydroxylase activity using pregnenolone substrate to cynomolgus monkey CYP17A1 lyase activity using [3H]-hydroxypregnenolone substrate
Outline: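 Hydroxylase and lyase activities were run with different enzyme preparations, so the hydroxylase/lyase ratios are estimates.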

[6] = Cmax in cynomolgus monkey plasma at 4 mg/kg, po after 0.25 to 45 hrs by LC-MS/MS analysis; assay type: ADME, organism-based, Macaca fascicularis; parameters: dose 4 mg/kg, route oral
Outline: (§2)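 Cynomolgus monkeys were dosed orally from a solution formulation. Plasma parameters are given as mean ± standard deviation.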

[7] = Tmax in cynomolgus monkey plasma at 4 mg/kg, po after 0.25 to 45 hrs by LC-MS/MS analysis; assay type: ADME, organism-based, Macaca fascicularis; outline: as §2
[8] = Volume of distribution at steady state in cynomolgus monkey plasma at 2 mg/kg, iv by LC-MS/MS analysis; assay type: ADME, organism-based, Macaca fascicularis; details: read-out: Vdss
Outline: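 Cynomolgus monkeys were dosed intravenously. Plasma parameters are given as mean ± standard deviation.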

[9] = Oral bioavailability in cynomolgus monkey plasma at 4 mg/kg after 0.25 to 45 hrs by LC-MS/MS analysis; assay type: ADME, organism-based, Macaca fascicularis
Outline: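 Oral bioavailability in cynomolgus monkey came from oral dosing of a solution formulation combined with a separate 2 mg/kg iv dose. Values are mean ± standard deviation.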

[10] = test system: Cynomolgus monkey; assay: Ratio of Cmax to Cmean in cynomolgus monkey plasma at 4 mg/kg, po after 0.25 to 45 hrs by LC-MS/MS analysis; assay type: ADME, organism-based, Macaca fascicularis; details: in vivo
[11] = test system: Cynomolgus monkey; assay: Free plasma concentration in cynomolgus monkey plasma at 1 mg/kg, po by LC-MS/MS analysis; assay type: ADME, organism-based, Macaca fascicularis; details: in vivo
[12] = test system: Cynomolgus monkey; assay: Effect on cortisol level in one day castrated cynomolgus monkey assessed as baseline level at 1.5 mg/kg, po bid for 24 hrs by radiometric immunoassay; assay type: ADME, organism-based, Macaca fascicularis; details: in vivo
[13] = Tmax in one day castrated cynomolgus monkey at 1.5 mg/kg, po bid measured after second dose administered at 8 hrs; assay type: ADME, organism-based, Macaca fascicularis; details: male, in vivo
Outline: (§3)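 Castrated cynomolgus monkeys were studied over one day with oral BID dosing at time 0 and 8 h. Plasma levels were sampled at set time points over 1–24 h and reported as average ± standard deviation in nM, n = 4.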

[14] = Tmax in one day castrated cynomolgus monkey at 1.5 mg/kg, po bid; assay type: ADME, organism-based, Macaca fascicularis; details: male, in vivo; outline: as §3

IC50 [1]: 9 µM
remaining at 10 min, 0.5 µM [2]: 66%
remaining at 10 min, 0.5 µM [3]: 83%
IC50 [4]: 4 nM
Cmax [6]: 3000 nM
Tmax [7]: 1.3 h
Vd [8]: 4.4 L/kg
bioavailability [9]: 97%
Ratio [10]: 16
Cp(f) [11]: 80 nM
Tmax [13]: 9.5 h
Tmax [14]: 1 h
Structure (SMILES): Cc1ccncc1-c1cccc2c1ncn2CC(F)(F)F
Selectivity ratio [5]: 11
Activity [12]: Non-toxic
